{"source": "ChEMBL document CHEMBL5661979", "about": "“Pharmacological inhibition of BMK1 suppresses tumor growth through promyelocytic leukemia protein” (Cancer Cell, 2010)", "key": {"[1]": {"target": "Calcium/calmodulin-dependent protein kinase type 1D (Homo sapiens, UniProt Q8IU85)", "sequence (Q8IU85 whole entry)": "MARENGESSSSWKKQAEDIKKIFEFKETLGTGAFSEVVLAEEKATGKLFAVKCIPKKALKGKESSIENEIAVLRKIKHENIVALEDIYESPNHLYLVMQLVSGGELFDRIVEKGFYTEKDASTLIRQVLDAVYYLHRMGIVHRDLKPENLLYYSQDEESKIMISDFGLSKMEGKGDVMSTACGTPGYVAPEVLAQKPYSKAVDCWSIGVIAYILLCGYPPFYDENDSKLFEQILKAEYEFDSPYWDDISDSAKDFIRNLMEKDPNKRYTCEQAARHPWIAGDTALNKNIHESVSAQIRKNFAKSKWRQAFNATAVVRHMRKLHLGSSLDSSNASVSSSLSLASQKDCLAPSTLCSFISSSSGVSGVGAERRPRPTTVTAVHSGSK", "test": "Inhibition of CAMK1d in human HeLa cells lysate pre incubated for 15 mins followed by ATP acyl phosphate probe addition and measured after 10 mins by LC-MS/MS analysis", "format": "subcellular", "method_in_brief": "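KiNativ-type profiling in HeLa lysate (5 mg/mL total protein). Lysate preincubated 15 min with inhibitor at 50, 10, 2, 0.8 or 0 μM, then ATP or ADP acylphosphate probe added (5 μM final) for 10 min. Reaction stopped with urea and analysed by targeted MS, using up to four fragment ions per kinase peptide-probe conjugate. % inhibition calculated against untreated lysate. Duplicate reactions.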"}, "[2]": {"test": "Inhibition of MST4/YSK1 in human HeLa cells lysate at 50 uM pre incubated for 15 mins followed by ADP acyl phosphate probe addition and measured after 10 mins by LC-MS/MS analysis relative to control", "conditions": "25 min, condition cancer"}, "[3]": {"test": "Inhibition of MAP3K2/MAP3K3 in human HeLa cells lysate pre incubated for 15 mins followed by ATP acyl phosphate probe addition and measured after 10 mins by LC-MS/MS analysis", "format": "subcellular"}, "[4]": {"target": "Serine/threonine-protein kinase PLK1 (Homo sapiens, UniProt P53350)", "sequence (P53350 whole entry)": "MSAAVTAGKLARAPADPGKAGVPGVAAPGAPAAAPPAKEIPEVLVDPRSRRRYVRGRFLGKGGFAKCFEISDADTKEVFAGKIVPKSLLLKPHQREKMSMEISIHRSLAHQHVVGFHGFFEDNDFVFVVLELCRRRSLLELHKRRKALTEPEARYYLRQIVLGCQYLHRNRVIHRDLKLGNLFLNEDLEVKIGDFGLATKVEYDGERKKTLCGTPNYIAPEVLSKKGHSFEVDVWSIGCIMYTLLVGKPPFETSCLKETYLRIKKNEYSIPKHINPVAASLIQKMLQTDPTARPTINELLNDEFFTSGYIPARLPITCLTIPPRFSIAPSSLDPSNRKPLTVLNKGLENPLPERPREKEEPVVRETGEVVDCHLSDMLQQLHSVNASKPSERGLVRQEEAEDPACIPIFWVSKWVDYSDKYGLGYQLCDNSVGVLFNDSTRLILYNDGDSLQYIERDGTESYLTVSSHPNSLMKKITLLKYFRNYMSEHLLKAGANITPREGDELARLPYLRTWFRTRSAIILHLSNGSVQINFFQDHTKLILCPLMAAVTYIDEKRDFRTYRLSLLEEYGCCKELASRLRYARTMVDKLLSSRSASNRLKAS", "test": "Inhibition of PLK1 in human HeLa cells lysate pre incubated for 15 mins followed by ADP acyl phosphate probe addition and measured after 10 mins by LC-MS/MS analysis", "format": "subcellular"}, "[5]": {"target": "T1, Serine/threonine-protein kinase TAO2 (Homo sapiens) (UniProt Q9UL54)", "T1 sequence (whole entry)": "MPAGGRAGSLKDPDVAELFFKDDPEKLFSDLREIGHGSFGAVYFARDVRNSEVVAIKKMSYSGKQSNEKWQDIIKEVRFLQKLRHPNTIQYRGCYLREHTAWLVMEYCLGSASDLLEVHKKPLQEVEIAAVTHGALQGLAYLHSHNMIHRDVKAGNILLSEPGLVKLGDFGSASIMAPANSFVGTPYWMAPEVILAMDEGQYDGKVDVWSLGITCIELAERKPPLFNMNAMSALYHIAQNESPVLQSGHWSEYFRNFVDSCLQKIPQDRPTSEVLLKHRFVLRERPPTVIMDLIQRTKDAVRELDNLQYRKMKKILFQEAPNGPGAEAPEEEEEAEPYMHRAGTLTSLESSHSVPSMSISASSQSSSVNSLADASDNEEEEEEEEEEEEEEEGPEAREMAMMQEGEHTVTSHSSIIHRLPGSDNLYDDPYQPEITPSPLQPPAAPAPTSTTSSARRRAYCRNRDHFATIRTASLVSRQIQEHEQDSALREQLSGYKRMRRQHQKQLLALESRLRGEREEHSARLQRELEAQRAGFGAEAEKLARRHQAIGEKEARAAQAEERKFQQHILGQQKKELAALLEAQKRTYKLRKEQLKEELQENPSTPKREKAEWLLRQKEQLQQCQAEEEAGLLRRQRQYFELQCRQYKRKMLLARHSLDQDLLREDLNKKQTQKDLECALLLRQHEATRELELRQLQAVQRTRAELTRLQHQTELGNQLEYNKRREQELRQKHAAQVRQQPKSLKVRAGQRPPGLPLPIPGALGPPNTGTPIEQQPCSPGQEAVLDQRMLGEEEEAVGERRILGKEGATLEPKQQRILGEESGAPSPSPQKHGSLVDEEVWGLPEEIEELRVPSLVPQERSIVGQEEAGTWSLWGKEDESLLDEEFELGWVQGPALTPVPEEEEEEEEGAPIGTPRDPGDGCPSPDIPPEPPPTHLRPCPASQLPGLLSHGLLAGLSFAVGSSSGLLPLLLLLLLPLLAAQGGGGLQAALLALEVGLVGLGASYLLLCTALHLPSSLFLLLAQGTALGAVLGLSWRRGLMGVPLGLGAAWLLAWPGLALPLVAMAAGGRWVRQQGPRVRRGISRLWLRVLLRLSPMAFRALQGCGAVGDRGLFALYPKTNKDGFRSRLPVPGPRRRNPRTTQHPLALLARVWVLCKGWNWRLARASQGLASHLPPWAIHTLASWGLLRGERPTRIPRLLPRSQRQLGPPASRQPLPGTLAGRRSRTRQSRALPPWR", "test": "Inhibition of TAO2 in human HeLa cells lysate at 2 uM pre incubated for 15 mins followed by ATP acyl phosphate probe addition and measured after 10 mins by LC-MS/MS analysis relative to control", "format": "subcellular", "conditions": "time 25.0 min"}, "[6]": {"target": "T2, Dual specificity mitogen-activated protein kinase kinase 6 (Homo sapiens) (UniProt P52564)", "T2 sequence (whole entry)": "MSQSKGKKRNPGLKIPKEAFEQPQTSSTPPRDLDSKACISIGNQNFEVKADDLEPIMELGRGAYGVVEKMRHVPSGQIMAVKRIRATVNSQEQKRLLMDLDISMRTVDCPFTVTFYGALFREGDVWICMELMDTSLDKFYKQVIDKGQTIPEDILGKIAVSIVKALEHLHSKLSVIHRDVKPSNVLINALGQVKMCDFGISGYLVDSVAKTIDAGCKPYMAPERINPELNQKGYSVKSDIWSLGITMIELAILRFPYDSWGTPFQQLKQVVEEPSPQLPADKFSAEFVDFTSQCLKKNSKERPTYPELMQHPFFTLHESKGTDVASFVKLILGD", "test": "Inhibition of MAP2K6 in human HeLa cells lysate at 50 uM pre incubated for 15 mins followed by ADP acyl phosphate probe addition and measured after 10 mins by LC-MS/MS analysis relative to control", "format": "subcellular", "conditions": "time 25.0 min"}, "[7]": {"target": "T2, Dual specificity mitogen-activated protein kinase kinase 6 (Homo sapiens)", "test": "Inhibition of MAP2K6 in human HeLa cells lysate at 2 uM pre incubated for 15 mins followed by ADP acyl phosphate probe addition and measured after 10 mins by LC-MS/MS analysis relative to control", "format": "subcellular", "conditions": "time 25.0 min"}, "[8]": {"target": "Serine/threonine-protein kinase Nek1 (Homo sapiens) (UniProt Q96PY6)", "sequence (Q96PY6 whole entry)": "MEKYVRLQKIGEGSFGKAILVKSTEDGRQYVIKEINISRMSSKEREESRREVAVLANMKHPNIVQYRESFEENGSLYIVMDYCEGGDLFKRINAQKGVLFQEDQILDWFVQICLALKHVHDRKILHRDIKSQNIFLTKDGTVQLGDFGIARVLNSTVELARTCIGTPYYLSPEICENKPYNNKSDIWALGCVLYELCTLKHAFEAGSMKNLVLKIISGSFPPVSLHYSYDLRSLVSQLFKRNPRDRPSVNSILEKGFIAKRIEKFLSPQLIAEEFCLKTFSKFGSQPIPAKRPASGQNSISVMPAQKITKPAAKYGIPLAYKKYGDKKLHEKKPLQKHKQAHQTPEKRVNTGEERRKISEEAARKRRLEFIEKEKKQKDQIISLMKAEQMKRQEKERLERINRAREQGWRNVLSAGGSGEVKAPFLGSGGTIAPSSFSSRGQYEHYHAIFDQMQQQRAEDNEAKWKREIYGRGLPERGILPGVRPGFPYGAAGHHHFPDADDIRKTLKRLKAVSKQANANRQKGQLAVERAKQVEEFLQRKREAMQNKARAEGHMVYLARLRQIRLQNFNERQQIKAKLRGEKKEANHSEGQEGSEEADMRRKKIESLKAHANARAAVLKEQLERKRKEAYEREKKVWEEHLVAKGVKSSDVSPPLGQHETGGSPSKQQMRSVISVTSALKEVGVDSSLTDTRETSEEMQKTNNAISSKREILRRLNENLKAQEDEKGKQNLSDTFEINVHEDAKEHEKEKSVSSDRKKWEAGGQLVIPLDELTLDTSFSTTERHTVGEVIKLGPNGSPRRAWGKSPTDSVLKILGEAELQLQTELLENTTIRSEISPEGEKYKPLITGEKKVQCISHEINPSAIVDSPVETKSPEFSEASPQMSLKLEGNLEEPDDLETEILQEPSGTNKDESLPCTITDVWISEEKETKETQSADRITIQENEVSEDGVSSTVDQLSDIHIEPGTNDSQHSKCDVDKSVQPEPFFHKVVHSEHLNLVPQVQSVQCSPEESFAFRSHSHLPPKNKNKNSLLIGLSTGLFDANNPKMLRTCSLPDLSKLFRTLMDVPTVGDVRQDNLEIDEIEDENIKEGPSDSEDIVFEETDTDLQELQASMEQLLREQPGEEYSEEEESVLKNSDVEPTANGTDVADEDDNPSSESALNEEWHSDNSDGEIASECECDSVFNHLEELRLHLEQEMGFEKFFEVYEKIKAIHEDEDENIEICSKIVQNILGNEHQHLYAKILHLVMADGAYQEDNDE", "test": "Inhibition of NEK1 in human HeLa cells lysate at 2 uM pre incubated for 15 mins followed by ATP acyl phosphate probe addition and measured after 10 mins by LC-MS/MS analysis relative to control", "format": "subcellular", "conditions": "time 25.0 min"}, "[9]": {"target": "T3, Serine/threonine-protein kinase Sgk3 (Homo sapiens) (UniProt Q96BR1)", "T3 sequence (whole entry)": "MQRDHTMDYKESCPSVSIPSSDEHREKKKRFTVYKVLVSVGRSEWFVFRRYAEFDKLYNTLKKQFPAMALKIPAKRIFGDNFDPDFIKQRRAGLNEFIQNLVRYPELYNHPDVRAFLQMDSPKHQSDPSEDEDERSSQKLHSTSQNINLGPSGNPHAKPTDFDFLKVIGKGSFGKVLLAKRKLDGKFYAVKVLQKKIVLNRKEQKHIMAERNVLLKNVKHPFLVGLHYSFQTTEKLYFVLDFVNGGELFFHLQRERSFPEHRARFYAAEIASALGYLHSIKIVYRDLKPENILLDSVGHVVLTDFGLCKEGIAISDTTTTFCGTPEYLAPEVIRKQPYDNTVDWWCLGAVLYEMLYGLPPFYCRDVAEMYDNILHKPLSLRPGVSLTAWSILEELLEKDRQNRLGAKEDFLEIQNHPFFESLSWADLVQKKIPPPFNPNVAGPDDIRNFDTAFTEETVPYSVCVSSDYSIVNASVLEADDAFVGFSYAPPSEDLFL", "test": "Inhibition of SGK3 in human HeLa cells lysate at 10 uM pre incubated for 15 mins followed by ATP acyl phosphate probe addition and measured after 10 mins by LC-MS/MS analysis relative to control", "format": "subcellular", "conditions": "time 25.0 min"}}, "data": [{"smiles": "CCOc1cc(N2CCC(O)CC2)ccc1Nc1ncc2c(n1)N(C)c1ccccc1C(=O)N2C", "values": [{"measurement": "IC50", "setting": "[1]", "result": "> 50", "unit": "µM"}, {"measurement": "inhibition at 50 µM", "setting": "[2]", "result": -14.3, "unit": "%"}, {"measurement": "IC50", "setting": "[3]", "result": "> 50", "unit": "µM"}, {"measurement": "IC50", "setting": "[4]", "result": "> 50", "unit": "µM"}, {"measurement": "inhibition", "setting": "[5]", "result": -8.5, "unit": "%"}, {"measurement": "inhibition", "setting": "[6]", "result": 9.1, "unit": "%"}, {"measurement": "inhibition", "setting": "[7]", "result": 6.7, "unit": "%"}, {"measurement": "inhibition", "setting": "[8]", "result": 6.1, "unit": "%"}, {"measurement": "inhibition", "setting": "[9]", "result": 4.4, "unit": "%"}]}]}
